Test results: ChEMBL document CHEMBL3217512, “Indole/triazole conjugates are selective inhibitors and inducers of bacterial biofilms” (Medchemcomm, 2013)

Tests used:
Staphylococcus aureus [1] = test: Antimicrobial activity against Staphylococcus aureus 29213 assessed as effect on planktonic growth at PC75 after 2 to 24 hrs; format: organism-based; conditions: in vivo
Escherichia coli [2] = test: Antimicrobial activity against Escherichia coli K-12 ER2718 assessed as effect on planktonic growth at PC75 after 2 to 24 hrs by colony count method; format: organism-based; conditions: in vivo
Staphylococcus aureus [3] = test: Antimicrobial activity against methicillin-resistant Staphylococcus aureus BAA 44 assessed as effect on planktonic growth at PC75 after 2 to 24 hrs by colony count method; format: organism-based; conditions: in vivo
Acinetobacter baumannii [4] = test: Antimicrobial activity against Acinetobacter baumannii 19606 assessed as effect on planktonic growth at PC25 after 2 to 24 hrs; design: species or system ATCC 19606
Staphylococcus aureus [5] = test: Antimicrobial activity against methicillin-resistant Staphylococcus aureus BAA 44 assessed as effect on planktonic growth at PC50 after 2 to 24 hrs; format: organism-based; conditions: in vivo
Staphylococcus aureus [6] = test: Antimicrobial activity against methicillin-resistant Staphylococcus aureus BAA 44 assessed as effect on planktonic growth at PC25 after 2 to 24 hrs by colony count method; format: organism-based; conditions: in vivo
Staphylococcus aureus [7] = test: Antimicrobial activity against methicillin-resistant Staphylococcus aureus BAA 44 assessed as effect on planktonic growth at 50 uM after 2 to 24 hrs; format: organism-based
In short: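 Growth-curve analysis of planktonic MRSA in the presence of each biofilm inducer at 50 μM, to check for toxicity.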

Escherichia coli [8] = test: Antimicrobial activity against Escherichia coli K-12 ER2718 assessed as effect on planktonic growth at PC25 after 2 to 24 hrs by colony count method; format: organism-based
Acinetobacter baumannii [9] = test: Antimicrobial activity against Acinetobacter baumannii 19606 assessed as effect on planktonic growth at IC50 after 2 to 24 hrs; design: species or system ATCC 19606
Acinetobacter baumannii [10] = test: Antimicrobial activity against Acinetobacter baumannii 19606 assessed as effect on planktonic growth at PC25 after 2 to 24 hrs by colony count method; design: species or system ATCC 19606
Acinetobacter baumannii [11] = test: Antimicrobial activity against Acinetobacter baumannii 19606 assessed as effect on planktonic growth at 50 uM after 2 to 24 hrs; design: species or system ATCC 19606
In short: (§1)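 Growth curve analysis of planktonic bacteria with each biofilm inducer at 50 μM, used to assess toxicity.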

Acinetobacter baumannii [12] = test: Antimicrobial activity against Acinetobacter baumannii 19606 assessed as effect on planktonic growth at PC75 after 2 to 24 hrs by colony count method; design: species or system ATCC 19606
Staphylococcus aureus [13] = test: Induction of biofilm formation in Staphylococcus aureus 29213 at 50 uM after 24 hrs by crystal violet staining-based assay relative to control; format: functional
In short: (§2)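 Static biofilm assay with compounds at 50 μM and crystal violet read-out, relative to an untreated control. Compounds increasing biofilm by less than 50% were called inducers, and by more than 50% strong inducers.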

Staphylococcus aureus [14] = test: Induction of biofilm formation in methicillin-resistant Staphylococcus aureus BAA 44 at 50 uM after 24 hrs by crystal violet staining-based assay relative to control; format: functional
In short: (§3)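 Static biofilm development in MRSA, read out by crystal violet staining against an untreated control. Initial screen at 150 μM. Inhibitors then went to dose-response, with IC50 taken as the concentration giving 50% inhibition of biofilm growth. Induction was judged at 50 μM: under 50% induction counted as "inducer", over 50% as "strong inducer".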

Acinetobacter baumannii [15] = test: Antimicrobial activity against Acinetobacter baumannii 19606 assessed as effect on planktonic growth at PC50 after 2 to 24 hrs by colony count method; design: species or system ATCC 19606
Escherichia coli [16] = test: Induction of biofilm formation in Escherichia coli K-12 ER2718 at 50 uM after 24 hrs by crystal violet staining-based assay relative to control; format: functional; in short: as §2
Escherichia coli [17] = test: Antimicrobial activity against Escherichia coli K-12 ER2718 assessed as effect on planktonic growth at 50 uM after 2 to 24 hrs; format: organism-based; in short: as §1
Staphylococcus aureus [18] = test: Antimicrobial activity against Staphylococcus aureus 29213 assessed as effect on planktonic growth at PC25 after 2 to 24 hrs by colony count method; format: organism-based; conditions: in vivo
Staphylococcus aureus [19] = test: Antimicrobial activity against Staphylococcus aureus 29213 assessed as effect on planktonic growth at IC50 after 2 to 24 hrs; format: organism-based; conditions: in vivo
Staphylococcus aureus [20] = test: Antimicrobial activity against Staphylococcus aureus 29213 assessed as effect on planktonic growth at 50 uM after 2 to 24 hrs; format: organism-based; in short: as §1
Staphylococcus aureus [21] = test: Antimicrobial activity against methicillin-resistant Staphylococcus aureus BAA 44 assessed as effect on planktonic growth at PC25 after 2 to 24 hrs; format: organism-based; conditions: in vivo
Staphylococcus aureus [22] = test: Antimicrobial activity against Staphylococcus aureus 29213 assessed as effect on planktonic growth at IC50 after 2 to 24 hrs by colony count method; format: organism-based; conditions: in vivo
Staphylococcus aureus [23] = test: Antimicrobial activity against methicillin-resistant Staphylococcus aureus BAA 44 assessed as effect on planktonic growth at PC50 after 2 to 24 hrs by colony count method; format: organism-based; conditions: in vivo
Escherichia coli [24] = test: Antimicrobial activity against Escherichia coli K-12 ER2718 assessed as effect on planktonic growth at PC25 after 2 to 24 hrs; format: organism-based
Escherichia coli [25] = test: Antimicrobial activity against Escherichia coli K-12 ER2718 assessed as effect on planktonic growth at IC50 after 2 to 24 hrs; format: organism-based
Staphylococcus aureus [26] = test: Antimicrobial activity against Staphylococcus aureus 29213 assessed as effect on planktonic growth at PC50 after 2 to 24 hrs by colony count method; format: organism-based; conditions: in vivo
Staphylococcus aureus [27] = test: Antimicrobial activity against Staphylococcus aureus 29213 assessed as effect on planktonic growth at PC50 after 2 to 24 hrs; format: organism-based; conditions: in vivo
Staphylococcus aureus [28] = test: Antimicrobial activity against Staphylococcus aureus 29213 assessed as effect on planktonic growth at PC75 after 2 to 24 hrs by colony count method; format: organism-based; conditions: in vivo
Escherichia coli [29] = test: Antimicrobial activity against Escherichia coli K-12 ER2718 assessed as effect on planktonic growth at PC50 after 2 to 24 hrs by colony count method; format: organism-based; conditions: in vivo
Acinetobacter baumannii [30] = test: Antimicrobial activity against Acinetobacter baumannii 19606 assessed as effect on planktonic growth at PC50 after 2 to 24 hrs; design: species or system ATCC 19606
Escherichia coli [31] = test: Antimicrobial activity against Escherichia coli K-12 ER2718 assessed as effect on planktonic growth at IC50 after 2 to 24 hrs by colony count method; format: organism-based
Acinetobacter baumannii [32] = test: Antimicrobial activity against Acinetobacter baumannii 19606 assessed as effect on planktonic growth at PC75 after 2 to 24 hrs; design: species or system ATCC 19606
Escherichia coli [33] = test: Antimicrobial activity against Escherichia coli K-12 ER2718 assessed as effect on planktonic growth at PC50 after 2 to 24 hrs; format: organism-based
Staphylococcus aureus [34] = test: Antimicrobial activity against Staphylococcus aureus 29213 assessed as effect on planktonic growth at PC25 after 2 to 24 hrs; format: organism-based; conditions: in vivo
Acinetobacter baumannii [35] = test: Induction of biofilm formation in Acinetobacter baumannii 19606 at 50 uM after 24 hrs by crystal violet staining-based assay relative to control; format: functional, ATCC 19606 = CIP 70.34 = JCM 6841; in short: as §2
Acinetobacter baumannii [36] = test: Antimicrobial activity against Acinetobacter baumannii 19606 assessed as effect on planktonic growth at IC50 after 2 to 24 hrs by colony count method; design: species or system ATCC 19606
Staphylococcus aureus [37] = test: Antimicrobial activity against methicillin-resistant Staphylococcus aureus BAA 44 assessed as effect on planktonic growth at IC50 after 2 to 24 hrs by colony count method; format: organism-based; conditions: in vivo
Staphylococcus aureus [38] = test: Antimicrobial activity against methicillin-resistant Staphylococcus aureus BAA 44 assessed as effect on planktonic growth at PC75 after 2 to 24 hrs; format: organism-based; conditions: in vivo
Staphylococcus aureus [39] = test: Antimicrobial activity against methicillin-resistant Staphylococcus aureus BAA 44 assessed as effect on planktonic growth at IC50 after 2 to 24 hrs; format: organism-based; conditions: in vivo
Escherichia coli [40] = test: Antimicrobial activity against Escherichia coli K-12 ER2718 assessed as effect on planktonic growth at PC75 after 2 to 24 hrs; format: organism-based; conditions: in vivo
Acinetobacter baumannii [41] = test: Inhibition of biofilm formation in Acinetobacter baumannii 19606 after 24 hrs by crystal violet staining-based assay; format: functional; conditions: ATCC 19606 = CIP 70.34 = JCM 6841, 24 h
In short: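 Compounds active in the 150 μM screen were taken into dose-response studies under static conditions with a crystal violet read-out. IC50 is the concentration that inhibits 50% of biofilm growth relative to an untreated control.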

Staphylococcus aureus [42] = test: Inhibition of biofilm formation in methicillin-resistant Staphylococcus aureus BAA 44 after 24 hrs by crystal violet staining-based assay; format: functional, organism-based; conditions: BAA 44, 24 h; in short: as §3
Escherichia coli [43] = test: Inhibition of biofilm formation in Escherichia coli K-12 ER2718 at 150 uM after 24 hrs by crystal violet staining-based assay relative to control; format: functional; conditions: K-12 ER2718, 24 h
Staphylococcus aureus [44] = test: Inhibition of biofilm formation in Staphylococcus aureus 29213 at 150 uM after 24 hrs by crystal violet staining-based assay relative to control; format: functional; conditions: Staphylococcus aureus, 29213, 24 h
Acinetobacter baumannii [45] = test: Inhibition of biofilm formation in Acinetobacter baumannii 19606 at 150 uM after 24 hrs by crystal violet staining-based assay relative to control; format: functional; conditions: ATCC 19606 = CIP 70.34 = JCM 6841, 24 h

Row | Compound | Activity (Staphylococcus aureus [1]) | Activity (Staphylococcus aureus [3]) | Activity (Staphylococcus aureus [5]) | Activity (Staphylococcus aureus [6]) | Activity (Staphylococcus aureus [7]) | Activity (Acinetobacter baumannii [9]) | Activity (Staphylococcus aureus [13]) [%] | Activity (Staphylococcus aureus [14]) [%] | Activity (Staphylococcus aureus [18]) | Activity (Staphylococcus aureus [19]) | Activity (Staphylococcus aureus [20]) | Activity (Staphylococcus aureus [21]) | Activity (Staphylococcus aureus [22]) | Activity (Staphylococcus aureus [23]) | Activity (Escherichia coli [25]) | Activity (Staphylococcus aureus [26]) | Activity (Escherichia coli [31]) | Activity (Acinetobacter baumannii [36]) | Activity (Staphylococcus aureus [37]) | Activity (Staphylococcus aureus [39]) | other results
1 | CCCCCCCc1ccc(C(=O)NCCn2cc(Cc3c(Br)[nH]c4ccccc34)nn2)cc1 | Non-toxic | Non-toxic | Non-toxic | Non-toxic | Non-toxic | Non-toxic | <50 | >50 | Non-toxic | Non-toxic | Non-toxic | Non-toxic | Non-toxic | Non-toxic | Non-toxic | Non-toxic | Non-toxic | Non-toxic | Non-toxic | Non-toxic | Activity (Escherichia coli [2]): Non-toxic; Activity (Acinetobacter baumannii [4]): Non-toxic; Activity (Escherichia coli [8]): Non-toxic; Activity (Acinetobacter baumannii [10]): Non-toxic; Activity (Acinetobacter baumannii [11]): Non-toxic; Activity (Acinetobacter baumannii [12]): Non-toxic; Activity (Acinetobacter baumannii [15]): Non-toxic; Activity (Escherichia coli [16]): <50%; Activity (Escherichia coli [17]): Non-toxic; Activity (Escherichia coli [24]): Non-toxic; Activity (Staphylococcus aureus [27]): Non-toxic; Activity (Staphylococcus aureus [28]): Non-toxic; Activity (Escherichia coli [29]): Non-toxic; Activity (Acinetobacter baumannii [30]): Non-toxic; Activity (Acinetobacter baumannii [32]): Non-toxic; Activity (Escherichia coli [33]): Non-toxic; Activity (Staphylococcus aureus [34]): Non-toxic; Activity (Acinetobacter baumannii [35]): <50%; Activity (Staphylococcus aureus [38]): Non-toxic; Activity (Escherichia coli [40]): Non-toxic
2 | O=C(Cn1cc(Cc2c(Br)[nH]c3ccccc23)nn1)Nc1ccccc1 | Non-toxic | – | – | – | – | Non-toxic | >50 | – | Non-toxic | Non-toxic | Non-toxic | – | Non-toxic | – | Non-toxic | Non-toxic | Non-toxic | Non-toxic | Non-toxic | Non-toxic | IC50 (Acinetobacter baumannii [41]): 326 µM; IC50 (Staphylococcus aureus [42]): 151 µM; Activity (Staphylococcus aureus [27]): Non-toxic; Activity (Staphylococcus aureus [28]): Non-toxic; Activity (Staphylococcus aureus [34]): Non-toxic; inhibition at 150 µM (Escherichia coli [43]): 12%
3 | CCCCCCNC(=O)Cn1cc(Cc2c(Br)[nH]c3ccccc23)nn1 | – | Non-toxic | Non-toxic | Non-toxic | Non-toxic | Non-toxic | – | <50 | – | Non-toxic | – | Non-toxic | Non-toxic | Non-toxic | Non-toxic | – | Non-toxic | Non-toxic | Non-toxic | Non-toxic | inhibition at 150 µM (Staphylococcus aureus [44]): < 5%; inhibition at 150 µM (Acinetobacter baumannii [45]): 17%; inhibition at 150 µM (Escherichia coli [43]): < 5%; Activity (Staphylococcus aureus [38]): Non-toxic
